According to PMC6559718 (Journal of biomolecular screening, 2016):

Experiments:
[1] = target: T1, human ANT2 (Homo sapiens, UniProt P05141); test: ADP/ATP exchange with isolated yeast mitochondria expressing hANT2; type: biochemical; conditions: for ADP/ATP exchange activity / ADP uptake: 10 μM, isolated yeast mitochondria, hANT2 (Fig. 2B left)
T1 sequence (P05141 1-298): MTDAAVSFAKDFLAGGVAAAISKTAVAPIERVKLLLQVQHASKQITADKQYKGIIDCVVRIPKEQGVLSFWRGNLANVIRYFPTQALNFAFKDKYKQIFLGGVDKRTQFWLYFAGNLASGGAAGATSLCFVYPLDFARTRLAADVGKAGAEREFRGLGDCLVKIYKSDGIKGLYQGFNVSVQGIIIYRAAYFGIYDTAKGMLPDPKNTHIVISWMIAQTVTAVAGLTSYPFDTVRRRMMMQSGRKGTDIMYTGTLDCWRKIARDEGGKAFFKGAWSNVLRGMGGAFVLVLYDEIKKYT

[2] = system: four hANT yeast strains; test: Yeast growth assay in YPEG medium, the four hANT yeast strains; type: cell-based, Saccharomyces cerevisiae; conditions: hANT1, -2, -3 or -4 yeast strains, BKA final 50 μM
[3] = system: four hANT yeast strains
[4] = system: human ANT isoforms; test: ADP/ATP exchange in L. lactis, human ANT isoforms; type: biochemical; conditions: single-concentration test of compounds selected from the yeast growth assay
[5] = system: HCT116 cells; test: Oxygen consumption rate in HCT116 cells; type: cell-based, human; conditions: after ADP addition, leelamine 50 pM as printed
Outline: (§1)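 Cells were kept in RPMI1640 with 10% FBS, plated at 20,000/well, and incubated overnight at 37 °C in 5% CO2. Before the assay, medium was replaced with MAS buffer (mannitol/sucrose/KH2PO4/MgCl2/HEPES/EGTA, 0.2% fatty-acid-free BSA, pH 7.4) plus 10 mM pyruvate and […]. Sequential injections were atpenin A5, 3.5 mM ADP, plasma membrane permeabilizer, then test compound or cATR control. OCR was read on an extracellular flux analyzer.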

[6] = target: T2, human ANT1 (Homo sapiens, UniProt P12235); test: ADP/ATP exchange with Lactococcus lactis expressing hANT1; type: biochemical
T2 sequence (P12235 1-298): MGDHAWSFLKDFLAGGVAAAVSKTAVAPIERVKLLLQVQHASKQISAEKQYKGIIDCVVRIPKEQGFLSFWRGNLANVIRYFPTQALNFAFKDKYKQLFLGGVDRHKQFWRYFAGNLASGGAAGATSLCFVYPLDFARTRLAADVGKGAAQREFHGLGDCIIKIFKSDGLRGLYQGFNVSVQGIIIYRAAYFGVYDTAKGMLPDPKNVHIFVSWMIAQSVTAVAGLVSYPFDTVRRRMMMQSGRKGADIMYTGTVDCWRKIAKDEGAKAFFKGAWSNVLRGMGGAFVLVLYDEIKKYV

[7] = target: T3, human ANT3 (Homo sapiens, UniProt P12236); test: ADP/ATP exchange with Lactococcus lactis expressing hANT3; type: biochemical
T3 sequence (P12236 1-298): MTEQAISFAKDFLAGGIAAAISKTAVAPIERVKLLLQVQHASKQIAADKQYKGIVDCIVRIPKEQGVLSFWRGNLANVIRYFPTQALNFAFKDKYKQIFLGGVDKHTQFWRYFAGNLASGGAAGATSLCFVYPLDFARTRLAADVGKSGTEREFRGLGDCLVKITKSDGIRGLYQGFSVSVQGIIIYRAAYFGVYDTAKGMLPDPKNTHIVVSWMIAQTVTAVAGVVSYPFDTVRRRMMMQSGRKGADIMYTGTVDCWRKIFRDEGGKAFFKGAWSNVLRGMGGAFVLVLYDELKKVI

[8] = target: T1, human ANT2; test: ADP/ATP exchange with Lactococcus lactis expressing hANT2; type: biochemical
[9] = system: MiaPaCa-2 cells; test: Oxygen consumption rate in MiaPaCa-2 cells; type: cell-based, human; conditions: after ADP addition, leelamine 50 pM as printed
Outline: as §1

[10] = system: yeast strain expressing hANT4; test: microbe, parasite or virus in culture; type: cell-based; conditions: Saccharomyces cerevisiae, read-out: Activity hANT4 IC50
[11] = system: yeast strain expressing hANT1; test: microbe, parasite or virus in culture; type: cell-based; conditions: Saccharomyces cerevisiae, read-out: Activity hANT1 IC50
[12] = target: T2, human ANT1; test: ADP/ATP exchange with isolated yeast mitochondria expressing hANT1; type: biochemical
[13] = target: T3, human ANT3; test: ADP/ATP exchange with isolated yeast mitochondria expressing hANT3; type: biochemical
[14] = in vitro; conditions: Saccharomyces cerevisiae
[15] = in vitro; conditions: Saccharomyces cerevisiae; remark: listed apart in the source
[16] = system: yeast strain expressing hANT3; test: microbe, parasite or virus in culture; type: cell-based; conditions: Saccharomyces cerevisiae, read-out: Activity hANT3 IC50
[17] = system: yeast strain expressing hANT2; test: microbe, parasite or virus in culture; type: cell-based; conditions: Saccharomyces cerevisiae, read-out: Activity hANT2 IC50
[18] = in vitro; conditions: Saccharomyces cerevisiae; remark: listed apart in the source
[19] = in vitro; conditions: Saccharomyces cerevisiae; remark: listed apart in the source
[20] = target: T4, human ANT4 (Homo sapiens, UniProt Q9H0C2); test: ADP/ATP exchange with isolated yeast mitochondria expressing hANT4; type: biochemical
T4 sequence (Q9H0C2 1-315): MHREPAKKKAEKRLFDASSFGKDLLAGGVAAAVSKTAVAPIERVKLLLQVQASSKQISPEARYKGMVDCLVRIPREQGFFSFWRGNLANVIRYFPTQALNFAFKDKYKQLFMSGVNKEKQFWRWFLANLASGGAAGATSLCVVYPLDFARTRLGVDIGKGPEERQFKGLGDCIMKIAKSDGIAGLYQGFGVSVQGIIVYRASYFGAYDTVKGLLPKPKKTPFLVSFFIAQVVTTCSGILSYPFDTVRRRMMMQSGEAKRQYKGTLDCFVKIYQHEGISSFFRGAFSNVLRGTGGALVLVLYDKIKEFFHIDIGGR

[21] = system: human ANT isoforms; test: ADP/ATP exchange in isolated yeast mitochondria, human ANT isoforms; type: biochemical
[22] = read-out: L. lactis hANT1 IC50, [3H]ADP uptake, ADP/ATP exchange, mean ± SEM
[23] = read-out: L. lactis hANT3 IC50, [3H]ADP uptake, ADP/ATP exchange, mean ± SEM
[24] = read-out: L. lactis hANT2 IC50, [3H]ADP uptake, ADP/ATP exchange, mean ± SEM

For `C=C1[C@@H]2CC[C@H]3[C@]4(C)C[C@H](O[C@@H]5O[C@H](CO)[C@@H](OS(=O)(=O)O)[C@H](OS(=O)(=O)O)[C@H]5OC(=O)CC(C)C)C[C@@H](C(=O)O)[C@H]4CC[C@]3(C2)[C@H]1O` [ATR, atractyloside], the “ADP/ATP exchange activity / ADP uptake” value [1] was “completely inhibited”.

With `CCCCc1oc2ccccc2c1C(=O)c1cc(I)c(OCCN(CC)CC)c(I)c1` [Amiodarone] the “activity in LOPAC pilot screen” value [2] was “identified as a hit” and the “cytotoxic effect in glucose-containing medium” value [3] was “exhibited cytotoxic effect in certain strains”.

In the case of `CO[C@H](C/C=C\C=C\CC/C=C/C[C@H](C)/C=C/C(=C\C(=O)O)CC(=O)O)/C(C)=C\C=C(/C)C(=O)O` [BKA, bongkrekic acid], the “activity in LOPAC pilot screen” value [2] is reported as “weakly active” and the “ADP/ATP exchange activity / ADP uptake” value [1] is reported as “completely inhibited”.

With `O=C(O)c1ccc2cc(-c3ccc(O)c(C45CC6CC(CC(C6)C4)C5)c3)ccc2c1` [CD437] the “inhibition of [3H]ADP uptake by L. lactis” value (“inhibition of [3H]ADP uptake” below) [4] was “inhibited”, the “oxygen consumption rate (OCR)” value [5] was “inhibited OCR” and the IC50 [6, 22] was 54 ± 9 µM. For the same compound, the IC50 [7, 23] was 94 ± 19 µM, the “cytotoxic effect in glucose-containing medium” value [3] was “exhibited cytotoxic effect in certain strains” and the “selectivity for hANT2 over hANT3” value ([8]; L. lactis assay) was ~ 3 fold. The IC50 [8, 24] was 36 ± 6.3 µM and the “oxygen consumption rate (OCR)” value [9] was “Neither CD437 nor closantel produced an appreciable level of reduction of OCR”.

For `Cc1cc(C(C#N)c2ccc(Cl)cc2)c(Cl)cc1NC(=O)c1cc(I)cc(I)c1O` (centres unmarked) [Closantel], the IC50 [10] was 9.6 ± 8.7 µM, the IC50 [11] was 4.7 ± 0.8 µM and the “inhibition of [3H]ADP uptake” value [4] was “inhibited”. For the same compound, the IC50 [12] was 52 ± 15 µM, the IC50 [13] was 100 ± 32 µM and the “oxygen consumption rate (OCR)” value [5] was “inhibited OCR”. It also gave an IC50 [14] of over 100 µM, an IC50 [15] of over 100 µM and an IC50 [16] of 6.3 ± 2.3 µM. For the same compound, the IC50 [17] was 6.1 ± 2.4 µM, the IC50 [18] was over 100 µM and the IC50 [6] was 15 ± 2.8 µM. For the same compound, the “selectivity for hANT1 over hANT3” value ([6]; L. lactis assay) was ~ 3 fold, the IC50 [19] was over 100 µM and the IC50 [7] was 47 ± 11 µM. For the same compound, the IC50 [1] was 92 ± 32 µM, the IC50 [20] was 64 ± 25 µM and the IC50 [8] was 24 ± 4.2 µM. For the same compound, the “oxygen consumption rate (OCR)” value [9] was “Neither CD437 nor closantel produced an appreciable level of reduction of OCR”.

In the case of `N#CC(C#N)=NNc1ccc(OC(F)(F)F)cc1` [FCCP, carbonyl cyanide-4-(trifluoromethoxy) phenylhydrazone], the “[3H]ADP uptake in L. lactis” value ([8]; 10 μM, L. lactis expressing hANT2 (Fig. 2B right)) is reported as “inactive”.

With `O=C(Nc1cc(C(F)(F)F)cc(C(F)(F)F)c1)c1cc(Cl)ccc1O` [IMD 0354] the IC50 [10] was 0.85 ± 0.07 µM, the IC50 [11] was 0.58 ± 0.1 µM and the IC50 [16] was 0.52 ± 0.08 µM. The IC50 [17] was 0.45 ± 0.1 µM.

In the case of `CC(C)c1ccc2c(c1)CC[C@H]1[C@](C)(CN)CCC[C@]21C` [Leelamine], the “effect on hANT activity in mitochondrial assays” value ([21]; 100 μM, all isoforms) is reported as “inhibited hANT activity”, the “effect on translocase activity in mitochondria” value ([21]; 10 and 30 μM, hANT4, hANT3 and particularly hANT2 strains) is reported as “increased translocase activity” and the “inhibition of [3H]ADP uptake” value [4] is reported as “inhibited”. The “oxygen consumption rate (OCR)” value [5] was “decreased the OCR to a similar extent as cATR”, the “effect on translocase activity in L. lactis expressing hANT1” value ([6]; Fig. 3C) was “increased translocase activity” and the IC50 [6, 22] was over 100 µM. The “effect on translocase activity in L. lactis expressing hANT3” value ([7]; Fig. 3C) was “inhibited the activity”, the IC50 [7, 23] was 47 ± 11 µM and the “effect on translocase activity in L. lactis expressing hANT2” value ([8]; Fig. 3C) was “increased translocase activity”. The IC50 [8, 24] was over 100 µM and the “oxygen consumption rate (OCR)” value [9] was “decreased OCR”.

For `CN(C)c1ccc(O)c2c1C[C@H]1C[C@H]3[C@H](N(C)C)C(O)=C(C(N)=O)C(=O)[C@@]3(O)C(O)=C1C2=O` [Minocycline], the IC50 [10] was over 100 µM, the IC50 [11] was over 100 µM and the “inhibition of exchange activity in the mitochondrial assay” value ([21]; 30 μM, in at least one yeast strain (Suppl. Table S1)) was “strong inhibition”. The “inhibition of [3H]ADP uptake” value [4] was “completely inactive”, the IC50 [14] was over 100 µM and the IC50 [15] was over 100 µM. For the same compound, the IC50 [16] was over 100 µM, the IC50 [17] was over 100 µM and the IC50 [18] was over 100 µM. It also gave an IC50 [19] of over 100 µM.

In the case of `C[C@@H]1C[C@H]2CC[C@H](O2)[C@H](C)C(=O)O[C@@H](C)C[C@@H]2CC[C@@H](O2)[C@@H](C)C(=O)O[C@H](C)C[C@H]2CC[C@H](O2)[C@H](C)C(=O)O[C@@H](C)C[C@@H]2CC[C@@H](O2)[C@@H](C)C(=O)O1` [Nonactin], the IC50 [10] is reported as 3.3 ± 0.4 µM, the IC50 [11] is reported as 4.4 ± 1.3 µM and the IC50 [14] is reported as over 100 µM. For the same compound, the IC50 [15] was over 100 µM, the IC50 [16] was 4.7 ± 1.5 µM and the IC50 [17] was 3.3 ± 1.1 µM. It also gave an IC50 [18] of over 100 µM and an IC50 [19] of over 100 µM.

With `CC(C)(C)c1cc(C=C(C#N)C#N)cc(C(C)(C)C)c1O` [Tyrphostin A9] the IC50 [10] was 13 ± 4 µM, the IC50 [11] was 42 ± 20 µM and the IC50 [14] was over 100 µM. The IC50 [15] was over 100 µM, the IC50 [16] was 24 ± 10 µM and the IC50 [17] was 35 ± 15 µM. The IC50 [18] was over 100 µM and the IC50 [19] was over 100 µM.

For `C=C1[C@@H]2CC[C@H]3[C@]4(C)C[C@H](O[C@@H]5O[C@H](CO)[C@@H](OS(=O)(=O)O)[C@H](OS(=O)(=O)O)[C@H]5OC(=O)CC(C)C)CC(C(=O)O)(C(=O)O)[C@H]4CC[C@]3(C2)[C@H]1O` [cATR, carboxyatractyloside], the “oxygen consumption rate (OCR)” value [5] was “decreased OCR”, the IC50 [6, 22] was 0.0024 ± 0.0005 µM and the IC50 [7, 23] was 0.0023 ± 0.0007 µM. For the same compound, the “ADP/ATP exchange activity / ADP uptake” value [1] was “completely inhibited”, the IC50 [8, 24] was 0.0017 ± 0.0004 µM and the “oxygen consumption rate (OCR)” value [9] was “decreased OCR”.

For `COc1ccc2c(c[n+](C)c3c4cc5c(cc4ccc23)OCO5)c1OC` [chelerythrine], the “ADP/ATP exchange activity / ADP uptake” value [1] was “reduced ADP uptake”.

With `O=C(O)c1nn(Cc2ccc(Cl)cc2Cl)c2ccccc12` [lonidamine] the “ADP/ATP exchange activity / ADP uptake” value [1] was “reduced ADP uptake”.

In the case of antimycin, the “ADP/ATP exchange activity / ADP uptake” value [1] is reported as “reduced ADP uptake”.
